Apaf-1 act: activators of human Apaf-1 apoptosome, primary screen, biochemical, DEVD-Rh110 fluorescence, uHTS; Apoptotic protease-activating factor 1 (Homo sapiens), O14727; Apaf-1 apoptosome caspase-3 activation; stronger effect = lower value; activity change, negative = activation, % at 20 µM; 0.31% of 330,000 active;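 active = activity change at or below -40% at 20 µM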
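Assay system – biochemical Apaf-1 apoptosome reconstitution · Medium – 20 mM HEPES buffer, pH 7.5, containing CHAPS and BSA · Incubation – 30 min preincubation, 50 min reaction, room temperature · Measured by – Caspase-3-released Rh110 fluorescence, 540 nm emission, 480 nm excitation · Read-out – Caspase-3 cleavage activity downstream of Apaf-1 activation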
Rh110 interf act: Rh110 fluorescence interference by putative Apaf-1 activators, confirmation, artefact control for Apaf-1 activator project, biochemical, 20 µM | shares compounds with Apaf-1 act | quenched caspase reaction, Ex480/Em540 | 980 tested, under 10 active | fluorescence interference (activity change), % at 20 µM, hits read low | AID 504616, 2011;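 active = mean activity change at or below -40% when tested at 20 µM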
Apaf-1 act conf2: Apaf-1 activators, single-dose retest, confirmation, biochemical, fluorescence, DEVD-Rh110, 20 µM; shares compounds with Apaf-1 act; reconstituted apoptosome caspase-3 activity; stronger effect = lower value; activity change, negative = activation, % at 20 µM; 5% of 980 active;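 active = mean activity change at or below -40%, meaning activation of 40% or more, at 20 µM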
Apaf1 act interf: fluorescence interference of Apaf-1 activator hits, dose response, artefact control for Apaf-1 activator project. shares compounds with Apaf-1 act. fluorescence interference counterscreen, Apaf-1 activator assay. EC50, µM. 55 tested, under 10 active. AID 588592, 2011; call rule not given here
Hits are given with their value; – = inactive; · = not tested or not shown. Not all results are given here.

SMILES	Apaf-1 act	Rh110 interf act	Apaf-1 act conf2	others
C=C(C)C(=O)Nc1cccc(C2=NOC3(C2)C[C@H](C(N)=O)N(C(=O)c2ccccc2)C3)c1 (stereo partly specified)	-64.2	–	-58.6	Apaf1 act interf=–
COc1ccc(C(=O)Nc2ccc(C(=O)c3ccccc3)cc2)cc1	-385.4	–	–
CCN(CC)c1nc(N)c2c(N)nc(OC)cc2c1C#N	–	·	·
C#CCOCCOCCOCCNc1nc(N2CCN(C(=O)CCCCCCCCCCNC(=O)Cn3cc(C[C@@H](C)O)nn3)CC2)nc(N2CCN(C(=O)CCCCCCCCCCNC(=O)[C@@H]([C@H](C)CC)n3cc(CCCCCN)nn3)CC2)n1	–	·	·
COC1=C(Nc2ccccc2OC)C(=O)c2ccccc2C1=O	–	·	·
O=C1CCC(C(=O)OCC(=O)N2N=C3/C(=C/c4ccccc4)CCCC3C2c2ccccc2)N1 (stereo unspecified)	–	·	·
Cc1ccc(S(=O)(=O)N2CCN(c3nc(CN4CCCC4)nc4sc(C)c(C)c34)CC2)cc1	–	·	·
CCOC(=O)c1c(NC(=O)c2ccc(C)cc2)sc2c1CC(C)(C)NC2(C)C	–	·	·
O=C1Cc2ccccc2C(=O)N1CCc1ccccc1	–	·	·
O=C(C[C@H]1C[C@H](C(=O)N2CCOCC2)[C@@]2(CCC3CCCC3)c3[nH]c4cc(-c5ccco5)ccc4c3CCN2C1=O)NCCCn1ccnc1	–	·	·
C#CCOCCOCCOCCNc1nc(N2CCN(C(=O)[C@H](Cc3cc4ccccc4[nH]3)n3cc([C@@H](N)C(C)CC)nn3)CC2)nc(N2CCN(C(=O)[C@H](CCCCN)n3cc([C@@H](N)CC(C)C)nn3)CC2)n1 (stereo partly specified)	–	·	·
COc1cc(OC)cc(-c2sc3ccc(OC)cc3c2C#CC2(N)CCCCC2)c1	–	·	·
CCN1/C(=C/C=C/C=C/c2sc3ccccc3[n+]2CC)Sc2ccccc21	–	·	·
COc1ccc(/C=C2/C(=O)N(c3ccccc3)N=C2C)cc1Br	–	·	·
Cc1ccc(Oc2nsnc2N2CCOCC2)cc1	-105.9	–	–
CC1CCCCC1NS(=O)(=O)c1ccc(S(=O)(=O)N2CCN(CCC#N)CC2)cc1 (stereo unspecified)	-65	–	–
C#CCOCCOCCOCCNc1nc(N2CCN(C(=O)CCCCCCCCCCNC(=O)[C@H]([C@@H](C)CC)n3cc(CCCCN=C(N)N)nn3)CC2)nc(N2CCN(C(=O)CCCCCCCCCCNC(=O)[C@H](CCCN=C(N)N)n3cc(C[C@@H](C)CC)nn3)CC2)n1	–	·	·
C=CCNC(=O)C1(S(=O)(=O)c2ccccc2)CC=CC1	-384	–	–
CCN1/C(=C/C=C/c2sc3ccccc3[n+]2CC)Sc2ccccc21	–	·	·
Cc1cc(C)c2c(=O)c(/C=C3\NC(=S)NC3=O)coc2c1	-99.0	–	-63.1	Apaf1 act interf=–
N#C/C(=C/c1cn(-c2ccccc2)nc1-c1cccc(OCc2ccc(F)cc2)c1)C(=O)NCCCn1ccnc1	–	·	·
FC(F)(F)c1cc(CCN2CCNC[C@@H]2c2ccccc2)cc(C(F)(F)F)c1	–	·	·
CSc1ccccc1NC(=O)CN(C)C(=O)c1ccc2c(c1)OCCO2	-74	–	–
COc1cccc(/C=N/NC(=O)CCn2nnc3ccccc32)c1	-69.6	–	–
CCN(C(=S)NC(=O)c1ccco1)c1cccc2ccccc12	–	·	·
SMILES	Apaf-1 act	Rh110 interf act	Apaf-1 act conf2	others
CCOC(=O)C1CCN(C(=O)Nc2ccc3nc(-c4ccco4)c(-c4ccco4)nc3c2)CC1	–	·	·
CCN(CC)C(=O)CSc1nc2ccccc2c(=O)n1CC	-176	–	–
CCCCC(CC)CN=C(N)NC(N)=NCCCCCCN=C(N)NC(N)=NCC(CC)CCCC (stereo unspecified)	–	·	·
COc1ccc(CC(=O)N(Cc2ccccc2)c2ccc(C)cc2)cc1S(=O)(=O)N1CCOCC1	–	·	·
CC(=O)Nc1ccc(CN2CCc3c([nH]c4ccccc34)C2C(C)(C)C)cc1 (stereo unspecified)	-55	–	–
CCCCCCc1cc2cc(-c3nnc(-c4ccccc4O)o3)c(=O)oc2cc1O	-140	–	-43	Apaf1 act interf=–
CC(C)=CCc1c(O)c(CC=C(C)C)c2c(c1O)C(=O)CC(c1ccc(O)cc1)O2 (stereo unspecified)	-149.9	–	–
COc1ccc(NC(=O)[C@@H]2[C@@H]3C(=O)N(C4CCCCC4)C(=O)[C@@H]3C3c4ccccc4C=CN32)cc1 (stereo partly specified)	–	·	·
CCOC(=O)c1ccc(Nc2nc(N)c3cc(OC)c(OC)cc3n2)cc1	–	·	·
CCC(OCC(O)CN1CCCCC1)c1ccccc1 (stereo unspecified)	-516.0	–	–
C#CCOCCOCCOCCNc1nc(N2CCN(C(=O)CCCCCCCCCCNC(=O)[C@H](CCC(=O)O)n3cc(CCCCCN)nn3)CC2)nc(N2CCN(C(=O)CCCCCCCCCCNC(=O)[C@@H]([C@H](C)O)n3cc(C)nn3)CC2)n1	–	·	·
CCCc1[nH]nc2c1C(c1ccc(OC)c(CSC3=NCCS3)c1)C(C#N)=C(N)O2 (stereo unspecified)	–	·	·
Cc1[nH]n(-c2ccccc2)c(=O)c1C(C[N+](=O)[O-])c1ccc(Br)cc1 (stereo unspecified)	–	·	·
CC(=O)N1CCn2c3c(c(=O)c4cc(C)ccc42)CCC31 (stereo unspecified)	–	·	·
CCCCC(=Nc1ccc(N)cc1)C1=C(O)C(C(=O)OC)C(C)(C)CC1=O (stereo unspecified)	–	·	·
COCCOC(=O)c1[nH]c2c(c1C)C(=O)C(C(=O)OC)C(C)C2 (stereo unspecified)	-68	–	–
COc1cc(OC)c2c(-c3ccccc3)cc(=O)oc2c1C(CCN1CCCCC1)c1ccc(N(C)C)cc1 (stereo unspecified)	–	·	·
Nc1ncc2[nH]cnc2n1	–	·	·
CC(NC(=O)c1ccccc1Cl)C(=O)O (stereo unspecified)	-532.5	–	–
COc1ccc(C(CNC(=O)c2cccc(NS(=O)(=O)c3ccc(C)c(F)c3)c2)N(C)C)cc1 (stereo unspecified)	–	·	·
COc1cccc(/C=N/NC(=O)NC23CC4CC(CC(C4)C2)C3)c1O	–	·	·
COc1ccc(-n2c(N)c(C(=O)NCc3ccco3)c3nc4ccccc4nc32)c(OC)c1	–	·	·
C#CCOCCOCCOCCNc1nc(N2CCN(C(=O)[C@H](CCCCN)n3cc(CN)nn3)CC2)nc(N2CCN(C(=O)[C@H](CCCCN)n3cc(CN)nn3)CC2)n1	–	·	·
CCOc1ccc2nc(N(CCN(C)C)C(=O)c3ccc4c(c3)CCCC4)sc2c1	–	·	·
Nc1cccc2cnccc12	–	·	·
SMILES	Apaf-1 act	Rh110 interf act	Apaf-1 act conf2	others
COc1cccc(Cn2cnc3c(NS(=O)(=O)c4ccc(Cl)cc4Cl)c(C)c(C)cc32)c1	-65.5	–	–
O=C1CCN(Cc2ccccc2)C=C1c1ccc(Cl)cc1	–	·	·
COC(=O)C1=C(C)N(Cc2ccccc2)C(=NCc2cccc(Cl)c2)N[C@H]1c1cccc(F)c1	–	·	·
C=C(C)C(=O)Nc1cccc(C2=NOC3(C2)C[C@@H](C(N)=O)N(C(=O)C(=C)C)C3)c1 (stereo partly specified)	-291.0	–	-132.6	Apaf1 act interf=–
Nc1ccc(C(=O)N/N=C/c2cccc(Oc3ccccc3)c2)cc1	-64	–	–
O=C(O)c1cccc(-c2ccc(/C=c3/sc4nc5ccccc5n4c3=O)o2)c1	-195.1	–	–	Apaf1 act interf=–
O=C(c1ccc2nc(-c3ccco3)c(-c3ccco3)nc2c1)N1CCN(c2ccccc2)CC1	–	·	·
Cc1c(CCOC(=O)c2ccc(Cl)cc2Cl)sc[n+]1CC(=O)c1ccc(Br)cc1	–	·	·
O=C(NC(Cc1ccccc1)C(=O)NCc1ccccn1)c1ccco1 (stereo unspecified)	-187	–	–
S=c1[nH]c2cc(Cl)c3cccnc3c2o1	–	·	·
COc1ccc(-c2coc3c(CN4CCCCC4)c(O)c(CN4CCCCC4)c(O)c3c2=O)cc1	–	·	·
COc1ccc(C(=O)c2c(C(F)(F)F)oc3c2C(=O)c2ccccc2C3=O)cc1	–	·	·

Assay outcomes: PubChem, Sanford-Burnham Center for Chemical Genomics
